# ChEMBL document CHEMBL4330070, “Design and synthesis of novel pyrimidine derivatives as potent antitubercular agents” (Eur J Med Chem, 2019)
# Calls of active or inactive are those of the source. No cut-off for these calls is given here.
# Key:
# [1] = test system: Mycobacterium tuberculosis; assay: Antimicrobial activity against autoluminescent Mycobacterium tuberculosis H37Ra infected in BALB/c mouse assessed as reduction in bacterial burden in lung at 100 to 300 mg/kg administered daily via gavage for 5 days and measured on day 6 by luminometric method; assay type: functional
# In short: (§1)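 Mice grouped by similar RLU, four per group. Dosed by gavage daily from day 0 to day 5 in 0.5% CMC-Na, with vehicle, RIF 10 mg/kg and PZA 150 mg/kg controls. Lung or spleen burden read as log10 RLU, mean ± SD.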
# [2] = test system: Mycobacterium tuberculosis; assay: Antimicrobial activity against autoluminescent Mycobacterium tuberculosis H37Ra infected in BALB/c mouse assessed as reduction in bacterial burden in spleen at 100 to 300 mg/kg administered daily via gavage for 5 days and measured on day 6 by luminometric method; assay type: functional; in short: as §1
# [3] = test system: Mycobacterium tuberculosis; assay: Antimicrobial activity against autoluminescent Mycobacterium tuberculosis H37Ra assessed as test compound concentration causing ratio of drug treated RLU/untreated RLU less than 10% measured every day up to 6 days by luminometric method; assay type: functional; conditions: 144 h
# In short: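 Autoluminescent marker-free H37Ra (UAIRa) grown in 7H9 with OADC and 0.05% Tween 80 until RLU exceeded 5 million/mL, then diluted to 10,000-50,000 RLU/mL in 7H9 without Tween 80. Compounds tested as 2-fold dilutions from 100 to 0.625 µg/mL, with DMSO 2% and rifampicin 1 µg/mL controls. RLU read daily to day 6. MIC is the lowest concentration giving RLU drug/DMSO below 10%.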
# [4] = Toxicity in Balb/c mouse infected with Mycobacterium tuberculosis H37Ra assessed as mouse death at 100 mg/kg administered daily via gavage for 5 days; assay type: organism-based; conditions: in vivo, po, 120 h
# In short: (§2)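 Female BALB/c mice aged 4-5 weeks infected by tail vein with autoluminescent H37Ra, four per group. Gavage daily from day 0 to day 5 in 0.5% CMC-Na vehicle. Deaths recorded over the 6-day treatment period and reported as percent survival.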
# [5] = test system: Mycobacterium tuberculosis; assay: Synergistic antimicrobial activity against autoluminescent Mycobacterium tuberculosis H37Ra assessed as test compound concentration causing ratio of drug treated RLU/untreated RLU less than 10% by measuring FICI at 0.0625 to 2 times MIC after 7 days in presence of sulfamethoxazole by luminometric method; assay type: functional
# In short: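 Exponential-phase UAIRa in 7H9 without Tween 80 at 10,000-50,000 RLU/mL. Compound at 2-fold dilutions from 2×MIC to MIC/16, each combined with sulfamethoxazole at 16, 8, 4 or 2 µg/mL, with a 2% DMSO control. RLU read after 7 days at 37 °C. MIC taken as RLU drug/DMSO below 10%. FICI is the sum of MIC in combination over MIC alone for each drug.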
# [6] = Toxicity in Balb/c mouse infected with Mycobacterium tuberculosis H37Ra assessed as mouse death at 300 mg/kg administered daily via gavage for 5 days; assay type: organism-based; conditions: in vivo, po, 120 h; in short: as §2
# [7] = Toxicity in Balb/c mouse infected with Mycobacterium tuberculosis H37Ra assessed as mouse death at 200 mg/kg administered daily via gavage for 5 days; assay type: organism-based; conditions: in vivo, po, 120 h; in short: as §2
# [8] = test system: Mycobacterium tuberculosis; assay: Antimicrobial activity against autoluminescent Mycobacterium tuberculosis H37Ra infected in BALB/c mouse assessed as reduction in bacterial burden in spleen at 200 mg/kg administered daily via gavage for 5 days and measured on day 6 by luminometric method; assay type: functional, organism-based; in short: as §1
# [9] = test system: Mycobacterium tuberculosis; assay: Antimicrobial activity against autoluminescent Mycobacterium tuberculosis H37Ra infected in BALB/c mouse assessed as reduction in bacterial burden in lung at 200 mg/kg administered daily via gavage for 5 days and measured on day 6 by luminometric method; assay type: functional, organism-based; in short: as §1
# [10] = test system: Mycobacterium tuberculosis; assay: Antimicrobial activity against autoluminescent Mycobacterium tuberculosis H37Ra infected in BALB/c mouse assessed as reduction in bacterial burden in spleen at 300 mg/kg administered daily via gavage for 5 days and measured on day 6 by luminometric method; assay type: functional, organism-based; in short: as §1
# [11] = test system: Mycobacterium tuberculosis; assay: Antimicrobial activity against autoluminescent Mycobacterium tuberculosis H37Ra infected in BALB/c mouse assessed as reduction in bacterial burden in lung at 300 mg/kg administered daily via gavage for 5 days and measured on day 6 by luminometric method; assay type: functional; in short: as §1
Compound,MIC [3],also measured
Cc1cc(Nc2ncc(Cl)c(Nc3cccc4ccccc34)n2)c(OC(C)C)cc1C1CCNCC1,5 µM,Activity [1]: 2 log10RLU; Activity [2]: 0.5 log10RLU; Activity [4]: Non-Toxic; fractional inhibitory concentration index (FICI) [5]: 0.74; Activity [6]: Non-Toxic
CC(C)S(=O)(=O)c1ccccc1Nc1nc(Nc2ccc(Cl)cc2)ncc1Cl,> 200 µM,–
Cc1cc(Nc2ncc(Cl)c(Nc3ccccc3S(=O)(=O)C(C)C)n2)c(OC(C)C)cc1N1CCOCC1,> 150 µM,–
Cc1cc(Nc2ncc(Cl)c(NCCc3ccccc3)n2)c(OC(C)C)cc1C1CCNCC1,5 µM,Activity [7]: Non-Toxic; Activity [8]: Active; Activity [9]: Active; fractional inhibitory concentration index (FICI) [5]: 0.74; Activity [6]: Non-Toxic
COc1ccc(Nc2nc(Nc3cc(C)c(C4CCNCC4)cc3OC(C)C)ncc2Cl)cc1Br,9 µM,–
Cc1cc(Nc2ncc(Cl)c(NC34CC5CC(CC(C5)C3)C4)n2)c(OC(C)C)cc1C1CCNCC1,20 µM,–
Cc1cc(Nc2ncc(Cl)c(N[C@H](C)c3ccccc3)n2)c(OC(C)C)cc1C1CCNCC1,10 µM,–
Cc1cc(Nc2ncc(Cl)c(Nc3ccccc3S(=O)(=O)C(C)C)n2)c(OC(C)C)cc1N1CCN(C)CC1,18 µM,–
COc1ccc(Nc2ncc(Cl)c(Nc3ccccc3S(=O)(=O)C(C)C)n2)cc1,> 200 µM,–
Cc1cc(Nc2ncc(Cl)c(Nc3ccc(C(N)=O)cc3)n2)c(OC(C)C)cc1C1CCNCC1,20 µM,–
Cc1cc(Nc2ncc(Cl)c(NCc3ccccc3)n2)c(OC(C)C)cc1C1CCNCC1,10 µM,–
Cc1cc(Nc2ncc(Cl)c(NC3CCCCC3)n2)c(OC(C)C)cc1C1CCNCC1,11 µM,–
CC(C)S(=O)(=O)c1ccccc1Nc1nc(Nc2ccccc2OCCCN2CCOCC2)ncc1Cl,> 150 µM,–
Cc1cc(Nc2ncc(Cl)c(Nc3cc(C(F)(F)F)cc(C(F)(F)F)c3)n2)c(OC(C)C)cc1C1CCNCC1,17 µM,–
Cc1cc(Nc2ncc(Cl)c(Nc3ccccc3S(=O)(=O)C(C)C)n2)c(OC(C)C)cc1C1CCNCC1 [CERITINIB],9 µM,Activity [10]: inactive; Activity [11]: 1 log10RLU; fractional inhibitory concentration index (FICI) [5]: 0.74; Activity [6]: Toxic
Cc1cc(Nc2ncc(Cl)c(NCCc3cccs3)n2)c(OC(C)C)cc1C1CCNCC1,10 µM,–
CC(C)S(=O)(=O)c1ccccc1Nc1nc(Nc2ccccc2O)ncc1Cl,> 200 µM,–

Compound,MIC [3],also measured
CC(C)S(=O)(=O)c1ccccc1Nc1nc(Nc2ccc(C(N)=O)cc2)ncc1Cl,> 200 µM,–
Cc1cc(Nc2ncc(Cl)c(NCCc3ccc(F)cc3)n2)c(OC(C)C)cc1C1CCNCC1,10 µM,–
Cc1cc(Nc2ncc(Cl)c(Nc3ccccc3S(=O)(=O)C(C)C)n2)c(OC(C)C)cc1N1CCNCC1,9 µM,–
Cc1cc(Nc2ncc(Cl)c(N3CCCc4ccccc43)n2)c(OC(C)C)cc1C1CCNCC1,20 µM,–
Cc1cc(Nc2ncc(Cl)c(Nc3ccccc3O)n2)c(OC(C)C)cc1C1CCNCC1,≤ 10 µM,–
COc1ccc(-c2cc(Nc3nc(Nc4cc(C)c(C5CCNCC5)cc4OC(C)C)ncc3Cl)ccc2OC)cc1,17 µM,–
Cc1cc(NS(=O)(=O)c2ccc(N)cc2)no1 [SULFAMETHOXAZOLE],67 µM,–
Cc1cc(Nc2ncc(Cl)c(Nc3ccc(O)cc3)n2)c(OC(C)C)cc1C1CCNCC1,10 µM,–
CC(C)S(=O)(=O)c1ccccc1Nc1nc(Nc2ccccc2C#N)ncc1Cl,> 200 µM,–
CC(C)S(=O)(=O)c1ccccc1Nc1nc(NCCc2ccc(Br)cc2)ncc1Cl,> 150 µM,–
COc1ccc(CCNc2nc(Nc3cc(C)c(C4CCNCC4)cc3OC(C)C)ncc2Cl)cc1,5 µM,Activity [7]: Toxic; Activity [8]: inactive; Activity [9]: inactive; fractional inhibitory concentration index (FICI) [5]: 1.24
Cc1cc(Nc2ncc(Cl)c(Nc3ccc4ccccc4c3)n2)c(OC(C)C)cc1C1CCNCC1,10 µM,–
Cc1cc(Nc2ncc(Cl)c(Nc3cccc(-c4ccccc4)c3)n2)c(OC(C)C)cc1C1CCNCC1,19 µM,–
Cc1cc(Nc2ncc(Cl)c(NC(C)(C)Cc3ccc4ccccc4c3)n2)c(OC(C)C)cc1C1CCNCC1,18 µM,–
CC(C)S(=O)(=O)c1ccccc1Nc1nc(Nc2ccc(C#N)c(F)c2)ncc1Cl,> 200 µM,–
Cc1cc(Cc2ncc(Cl)c(NCCc3ccc(O)cc3)n2)c(OC(C)C)cc1C1CCNCC1,10 µM,–
